Results reported in publication PMC7261373 (Journal of medicinal chemistry, 2019).

Key:
MCF7:5C cells = assay: DNA content assay, 2D growth inhibition of MCF7:5C cells; format: cell-based; conditions: for growth inhibition, result in words: 2D culture
Procedure, shortened: (§1)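 Cells were seeded at 5000/well in 96-well plates and treated with 0.01% (v/v) DMSO vehicle or serially diluted test compound. MCF7:WS8 cells were estrogen-stripped for 2 days beforehand (phenol red-free RPMI-1640, stripped FBS) and read on day 5. MCF7:5C cells, kept in phenol red-free RPMI-1640 with charcoal:dextran-stripped FBS, were read on day 7. Lysis was at −80 °C overnight, then Hoechst 33258 fluorescence was measured in TNE buffer. Data were normalized to vehicle and no cells, from ≥3 biological and analytical replicates.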

ERα [1] = biological target: T1, ERα (Homo sapiens, UniProt P03372); assay: ER in-cell western; format: cell-based; conditions: MCF7:WS8, 24 h treatment
T1 sequence (P03372 1-595): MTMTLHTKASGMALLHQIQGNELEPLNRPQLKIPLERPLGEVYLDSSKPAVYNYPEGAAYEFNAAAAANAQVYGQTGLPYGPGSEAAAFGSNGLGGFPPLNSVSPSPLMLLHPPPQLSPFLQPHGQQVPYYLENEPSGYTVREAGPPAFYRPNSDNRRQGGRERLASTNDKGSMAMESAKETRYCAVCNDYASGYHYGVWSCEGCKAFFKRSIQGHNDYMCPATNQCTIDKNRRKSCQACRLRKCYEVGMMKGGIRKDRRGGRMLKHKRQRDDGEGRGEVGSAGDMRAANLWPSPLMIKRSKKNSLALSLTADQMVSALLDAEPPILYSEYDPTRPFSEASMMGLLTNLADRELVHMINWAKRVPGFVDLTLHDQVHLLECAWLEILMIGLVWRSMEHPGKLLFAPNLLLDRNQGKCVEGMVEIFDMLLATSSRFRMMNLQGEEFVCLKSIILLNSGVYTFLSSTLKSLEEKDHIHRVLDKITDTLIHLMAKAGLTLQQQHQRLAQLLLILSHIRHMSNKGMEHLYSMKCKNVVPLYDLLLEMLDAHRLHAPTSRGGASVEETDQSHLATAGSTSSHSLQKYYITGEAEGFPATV
Procedure, shortened: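 MCF7:WS8 cells were stripped for 2 days (phenol red-free medium, stripped FBS), plated at 2.5 × 10^4 cells/well, grown 48 h, then treated 24 h. They were fixed and stained with anti-ERα (H10) by the in-cell western protocol. The IRDye 800CW signal was normalized to CellTag 700 stain.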

[2] = Preliminary PK screen, plasma and brain concentrations by LC-MS/MS; format: in vivo, C57BL/6 mice; conditions: for concentration in the brain: 0.5 and 2 h, 100 mg/kg oral
MCF7:TAM1 spheroids = assay: Spheroid growth assay; format: cell-based; conditions: 10 nM, 14 days, ATP content
Procedure, shortened: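 MCF7:TAM1 cells, maintained in phenol red-free stripped RPMI-1640 containing 1 μM of the selecting antiestrogen, were plated at 1000–1500 cells/well in ultra-low-attachment round-bottom plates. Spheroids grew untreated for 1–3 days. Half the medium was then replaced with 2× treatment medium, and 1× treatment was repeated every 2–3 days over 14 days; vehicle was 0.01% DMSO. Viability was read by CellTiter-Glo 3D luminescence, normalized to vehicle (1.0) and background (0.0). Three biological and analytical replicates were run, analysed by one-way ANOVA versus vehicle.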

ERE-luciferase = format: cell-based; conditions: MCF7:WS8, in competition with 1 nM E2
Procedure, shortened: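 MCF7:WS8 cells were grown 3 days in phenol red-free RPMI-1640 with stripped FBS, plated at 1 × 10^5 cells/well, and held 24 h. They were then co-transfected for 6 h (Lipofectamine 2000, Opti-MEM) with pERE-luciferase (three Xenopus vitellogenin A2 EREs driving firefly luciferase) and pRL-TK Renilla. Cells were treated with test compound plus 1 nM E2 for 18 h before dual-luciferase readout.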

MCF7:WS8 cells = assay: DNA content assay, 2D growth inhibition of MCF7:WS8 cells; format: cell-based; conditions: for growth inhibition, result in words: MCF7:WS8, 2D culture
Procedure, shortened: as §1

Full PK analysis of 37d = format: in vivo, CD-1 mice; conditions: CD-1, mouse, plasma, po, 50 mg/kg
Procedure, shortened: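 Test compound was given orally at 50 mg/kg as a solution in water and 10% SBE-β-CD/PEG-400 (9:1 v/v). Plasma was sampled at 10 time points. Samples were diluted in 50% acetonitrile, with working standards serially diluted in 50% acetonitrile in water, and quantified by LC-MS/MS.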

[3] = test system: T47D:WT, T47D:TYS (Y537S) and T47D:TDG (D538G) cells; assay: Spheroid growth assay; format: cell-based; conditions: 10 nM, 11 days treatment
ERα [4] = biological target: T1, ERα; assay: ER western assay with proteasomal inhibitor MG-132 in MCF7:WS8 cells; format: cell-based; conditions: MCF7:WS8, 10 nM, MG-132 1 μM, western blot

## Cc1ccccc1C(=O)c1sc2cc(O)ccc2c1Oc1ccc(OCCN2CCC2)cc1 [30a, (3-(4-(2-(Azetidin-1-yl)ethoxy)phenoxy)-6-hydroxybenzo[b]-thiophen-2-yl)(o-tolyl)methanone]
MCF7:5C cells
  growth inhibition, result in words: significantly reduced efficacy
ERα [1]
  ERα degradation by ICW, result in words: reduced efficacy

## Cc1cc(F)cc(C)c1C(=O)c1sc2cc(O)ccc2c1Oc1ccc(OCCN2CC(CF)C2)cc1 [30f, (4-Fluoro-2,6-dimethylphenyl)(3-(4-(2-(3-(fluoromethyl)azetidin-1-yl)ethoxy)phenoxy)-6-hydroxybenzo[b]thiophen-2-yl)-methanone]
[2]
  concentration in the brain: 600 to 750 nM
MCF7:TAM1 spheroids
  inhibition of spheroid growth, in words: greater efficacy

## O=C(c1ccc(O)cc1)c1sc2cc(O)ccc2c1Oc1ccc(OCCN2CC(CF)C2)cc1 [30g, (3-(4-(2-(3-(Fluoromethyl)azetidin-1-yl)ethoxy)phenoxy)-6-hydroxybenzo[b]thiophen-2-yl)(4-hydroxyphenyl)methanone]
MCF7:5C cells
  growth inhibition, result in words: lost efficacy

## Cc1cc(O)ccc1C(=O)c1sc2cc(O)ccc2c1Oc1ccc(OCCN2CC(CF)C2)cc1 [30h, (3-(4-(2-(3-(Fluoromethyl)azetidin-1-yl)ethoxy)phenoxy)-6-hydroxybenzo[b]thiophen-2-yl)(4-hydroxy-2-methylphenyl)-methanone]
ERα [1]
  ERα degradation by ICW, result in words: reduced efficacy
ERE-luciferase
  antagonism of ERE-luciferase induction by E2, potency in words: lower potency

## Cc1ccccc1C(=O)c1sc2cc(O)ccc2c1Oc1ccc(OCCN2CC[C@@H](CF)C2)cc1 [30l, (R)-(3-(4-(2-(3-(Fluoromethyl)pyrrolidin-1-yl)ethoxy)phenoxy)-6-hydroxybenzo[b]thiophen-2-yl)(o-tolyl)methanone]
MCF7:WS8 cells
  growth inhibition, result in words: superior potency and efficacy to 2
MCF7:5C cells
  growth inhibition, result in words: superior potency and efficacy to 2

## Cc1cc(F)cc(C)c1C(=O)c1sc2cc(O)ccc2c1Oc1ccc(OCCN2CC[C@@H](CF)C2)cc1 [30m, (R)-(4-Fluoro-2,6-dimethylphenyl)(3-(4-(2-(3-(fluoromethyl)-pyrrolidin-1-yl)ethoxy)phenoxy)-6-hydroxybenzo[b]thiophen-2-yl)-methanone]
ERE-luciferase
  antagonism of ERE-luciferase induction by E2, potency in words: lower potency

## Cc1cc(F)cc(C)c1C(=O)c1sc2cc(O)ccc2c1Oc1ccc(OCCN2CC[C@H](CF)C2)cc1 [30n, (S)-(4-Fluoro-2,6-dimethylphenyl)(3-(4-(2-(3-(fluoromethyl)-pyrrolidin-1-yl)ethoxy)phenoxy)-6-hydroxybenzo[b]thiophen-2-yl)-methanone]
ERα [1]
  ERα degradation by ICW, result in words: reduced efficacy

## Cc1ccccc1C(=O)c1sc2cc(O)ccc2c1Oc1ccc(OCCN2CCCCC2)cc1 [30o, (6-Hydroxy-3-(4-(2-(piperidin-1-yl)ethoxy)phenoxy)benzo[b]-thiophen-2-yl)(o-tolyl) Methanone]
MCF7:5C cells
  growth inhibition, result in words: did not inhibit growth
ERα [1]
  ERα degradation by ICW, result in words: did not induce ER degradation

## Cc1cc(F)cc(C)c1C(=O)c1sc2cc(O)ccc2c1Oc1ccc(OC2CN(CCCF)C2)cc1 [37d, (4-Fluoro-2,6-dimethylphenyl)(3-(4-((1-(3-fluoropropyl)azetidin-3-yl)oxy)phenoxy)-6-hydroxybenzo[b]thiophen-2-yl)methanone]
[2]
  concentration in the brain: exceeded 1 μM
Full PK analysis of 37d
  half-life: 270 min
MCF7:TAM1 spheroids
  inhibition of spheroid growth, in words: greater efficacy
[3]
  efficacy in T47D spheroids, in words: equally as effective as the SERDs, fulvestrant (2) and GDC-0927 (3b), and as the SERM 1b
ERα [4]
  proteasome dependence of ERα degradation, in words: coadministration of a proteasome inhibitor blocked the actions

## Cc1cc(F)cc(C)c1C(=O)c1sc2cc(O)ccc2c1Oc1ccc(OC2CN(C3CC3)C2)cc1 [37f, (3-(4-((1-Cyclopropylazetidin-3-yl)oxy)phenoxy)-6-hydroxybenzo[b]thiophen-2-yl)(4-fluoro-2,6-dimethylphenyl)-methanone]
MCF7:WS8 cells
  growth inhibition, result in words: potent and effective
MCF7:5C cells
  growth inhibition, result in words: loss of efficacy
ERα [1]
  ERα degradation by ICW, result in words: low efficacy
ERE-luciferase
  antagonism of ERE-luciferase induction by E2, potency in words: lower potency

## C[C@]12CC[C@@H]3c4ccc(O)cc4C[C@@H](CCCCCCCCC[S+]([O-])CCCC(F)(F)C(F)(F)F)[C@H]3[C@@H]1CC[C@@H]2O (stereo partly drawn) [compound 2, fulvestrant, reference compound]
MCF7:WS8 cells; MCF7:WS8, 96 h, read-out: pIC50, inhibition of cell growth (converted)
  IC50: 0.631 to 1.58 nM
MCF7:5C cells; 144 h, read-out: pIC50, inhibition of cell growth (converted)
  IC50: 0.631 to 1.58 nM
[2]; 30 min, s.c.
  concentration in the brain, in words: below the limit of quantification
MCF7:TAM1 spheroids
  inhibition of spheroid growth, in words: greater efficacy

## O=C(c1ccc(OCCN2CCCCC2)cc1)c1c(-c2ccc(O)cc2)sc2cc(O)ccc12 [compound 6, raloxifene, reference compound]
MCF7:5C cells
  growth inhibition, result in words: cross-resistant
